Assay results reported in ChEMBL document CHEMBL4152188, “Design, synthesis and biological evaluation of C(4) substituted monobactams as antibacterial agents against multidrug-resistant Gram-negative bacteria” (Eur J Med Chem, 2018).
Values after ≈ are worked out from the molar mass of the structure shown.

Assays:
Format in all cases: functional
Escherichia coli [1] = assay: Selectivity index, ratio of MIC for against Escherichia coli isolate 210737 to MIC for Escherichia coli isolate 210737 in presence of BPL
Klebsiella pneumoniae [2] = assay: Antibacterial activity against KPC-2 producing Klebsiella pneumoniae isolate 212232 after 18 hrs in presence of BPL by CLSI broth microdilution method; settings: isolate 212232, 18 h
Summary of the method: (§1)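 CLSI broth microdilution against clinical isolates (ESBL E. coli, KPC-2 MDR K. pneumoniae, IMP-4 MDR P. aeruginosa; five per species). Iron limitation: Mueller-Hinton broth supplemented with 16 mg/liter 2,2'-bipyridyl to complex iron and induce iron uptake systems. Read-out: MIC.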

Escherichia coli [3] = assay: Antibacterial activity against extended-spectrum beta-lactamase producing Escherichia coli isolate 212648 after 18 hrs in presence of BPL by CLSI broth microdilution method; settings: isolate 212648, 18 h; summary of the method: as §1
Escherichia coli [4] = assay: Selectivity index, ratio of MIC for against extended-spectrum beta-lactamase producing Escherichia coli isolate 106342 to MIC for extended-spectrum beta-lactamase producing Escherichia coli isolate 106342 in presence of BPL
Escherichia coli [5] = assay: Antibacterial activity against extended-spectrum beta-lactamase producing Escherichia coli isolate 209285 after 18 hrs in presence of BPL by CLSI broth microdilution method; settings: isolate 209285, 18 h; summary of the method: as §1
Escherichia coli [6] = assay: Antibacterial activity against extended-spectrum beta-lactamase producing Escherichia coli isolate 106342 after 18 hrs by CLSI broth microdilution method; settings: isolate 106342, 18 h
Escherichia coli [7] = assay: Antibacterial activity against extended-spectrum beta-lactamase producing Escherichia coli isolate 208687 after 18 hrs by CLSI broth microdilution method; settings: isolate 208687, 18 h
Pseudomonas aeruginosa [8] = assay: Selectivity index, ratio of MIC for against IMP-4 producing Pseudomonas aeruginosa isolate 209471 to MIC for against IMP-4 producing Pseudomonas aeruginosa isolate 209471 in presence of BPL
Pseudomonas aeruginosa [9] = assay: Antibacterial activity against IMP-4 producing Pseudomonas aeruginosa isolate 209471 after 18 hrs by CLSI broth microdilution method; settings: isolate 209471, 18 h
Klebsiella pneumoniae [10] = assay: Antibacterial activity against KPC-2 producing Klebsiella pneumoniae isolate 209735 after 18 hrs by CLSI broth microdilution method; settings: isolate 209735, 18 h
Pseudomonas aeruginosa [11] = assay: Antibacterial activity against IMP-4 producing Pseudomonas aeruginosa isolate 208247 after 18 hrs in presence of BPL by CLSI broth microdilution method; settings: isolate 208247, 18 h; summary of the method: as §1
Pseudomonas aeruginosa [12] = assay: Antibacterial activity against IMP-4 producing Pseudomonas aeruginosa isolate 212886 after 18 hrs in presence of BPL by CLSI broth microdilution method; settings: isolate 212886, 18 h; summary of the method: as §1
Pseudomonas aeruginosa [13] = assay: Antibacterial activity against IMP-4 producing Pseudomonas aeruginosa isolate 212886 after 18 hrs by CLSI broth microdilution method; settings: isolate 212886, 18 h
Klebsiella pneumoniae [14] = assay: Antibacterial activity against KPC-2 producing Klebsiella pneumoniae isolate 209632 after 18 hrs by CLSI broth microdilution method; settings: isolate 209632, 18 h
Escherichia coli [15] = assay: Selectivity index, ratio of MIC for against extended-spectrum beta-lactamase producing Escherichia coli isolate 208687 to MIC for extended-spectrum beta-lactamase producing Escherichia coli isolate 208687 in presence of BPL
Escherichia coli [16] = assay: Antibacterial activity against extended-spectrum beta-lactamase producing Escherichia coli isolate 209285 after 18 hrs by CLSI broth microdilution method; settings: isolate 209285, 18 h
Pseudomonas aeruginosa [17] = assay: Antibacterial activity against IMP-4 producing Pseudomonas aeruginosa isolate 207272 after 18 hrs by CLSI broth microdilution method; settings: isolate 207272, 18 h
Klebsiella pneumoniae [18] = assay: Antibacterial activity against KPC-2 producing Klebsiella pneumoniae isolate 212232 after 18 hrs by CLSI broth microdilution method; settings: isolate 212232, 18 h
Klebsiella pneumoniae [19] = assay: Selectivity index, ratio of MIC for against KPC-2 producing Klebsiella pneumoniae isolate 209632 to MIC for against KPC-2 producing Klebsiella pneumoniae isolate 209632 in presence of BPL
Klebsiella pneumoniae [20] = assay: Selectivity index, ratio of MIC for against KPC-2 producing Klebsiella pneumoniae isolate 209735 to MIC for against KPC-2 producing Klebsiella pneumoniae isolate 209735 in presence of BPL
Klebsiella pneumoniae [21] = assay: Antibacterial activity against KPC-2 producing Klebsiella pneumoniae isolate 212229 after 18 hrs by CLSI broth microdilution method; settings: isolate 212229, 18 h
Klebsiella pneumoniae [22] = assay: Selectivity index, ratio of MIC for against KPC-2 producing Klebsiella pneumoniae isolate 212423 to MIC for against KPC-2 producing Klebsiella pneumoniae isolate 212423 in presence of BPL
Pseudomonas aeruginosa [23] = assay: Selectivity index, ratio of MIC for against IMP-4 producing Pseudomonas aeruginosa isolate 212886 to MIC for against IMP-4 producing Pseudomonas aeruginosa isolate 212886 in presence of BPL
Pseudomonas aeruginosa [24] = assay: Antibacterial activity against IMP-4 producing Pseudomonas aeruginosa isolate 207272 after 18 hrs in presence of BPL by CLSI broth microdilution method; settings: isolate 207272, 18 h; summary of the method: as §1
Pseudomonas aeruginosa [25] = assay: Selectivity index, ratio of MIC for against IMP-4 producing Pseudomonas aeruginosa isolate 207272 to MIC for against IMP-4 producing Pseudomonas aeruginosa isolate 207272 in presence of BPL
Escherichia coli [26] = assay: Selectivity index, ratio of MIC for against extended-spectrum beta-lactamase producing Escherichia coli isolate 209285 to MIC for extended-spectrum beta-lactamase producing Escherichia coli isolate 209285 in presence of BPL
Klebsiella pneumoniae [27] = assay: Selectivity index, ratio of MIC for against KPC-2 producing Klebsiella pneumoniae isolate 212229 to MIC for against KPC-2 producing Klebsiella pneumoniae isolate 212229 in presence of BPL
Pseudomonas aeruginosa [28] = assay: Antibacterial activity against IMP-4 producing Pseudomonas aeruginosa isolate 208247 after 18 hrs by CLSI broth microdilution method; settings: isolate 208247, 18 h
Klebsiella pneumoniae [29] = assay: Selectivity index, ratio of MIC for against KPC-2 producing Klebsiella pneumoniae isolate 212232 to MIC for against KPC-2 producing Klebsiella pneumoniae isolate 212232 in presence of BPL
Pseudomonas aeruginosa [30] = assay: Selectivity index, ratio of MIC for against IMP-4 producing Pseudomonas aeruginosa isolate 209321 to MIC for against IMP-4 producing Pseudomonas aeruginosa isolate 209321 in presence of BPL
Escherichia coli [31] = assay: Antibacterial activity against extended-spectrum beta-lactamase producing Escherichia coli isolate 212648 after 18 hrs by CLSI broth microdilution method; settings: isolate 212648, 18 h
Escherichia coli [32] = assay: Antibacterial activity against extended-spectrum beta-lactamase producing Escherichia coli isolate 106342 after 18 hrs in presence of BPL by CLSI broth microdilution method; settings: isolate 106342, 18 h; summary of the method: as §1
Pseudomonas aeruginosa [33] = assay: Selectivity index, ratio of MIC for against IMP-4 producing Pseudomonas aeruginosa isolate 208247 to MIC for against IMP-4 producing Pseudomonas aeruginosa isolate 208247 in presence of BPL
Escherichia coli [34] = assay: Antibacterial activity against Escherichia coli isolate 210737 after 18 hrs by CLSI broth microdilution method; settings: isolate 210737, 18 h
Escherichia coli [35] = assay: Selectivity index, ratio of MIC for against extended-spectrum beta-lactamase producing Escherichia coli isolate 212648 to MIC for extended-spectrum beta-lactamase producing Escherichia coli isolate 212648 in presence of BPL
Pseudomonas aeruginosa [36] = assay: Antibacterial activity against IMP-4 producing Pseudomonas aeruginosa isolate 209321 after 18 hrs in presence of BPL by CLSI broth microdilution method; settings: isolate 209321, 18 h; summary of the method: as §1
Klebsiella pneumoniae [37] = assay: Antibacterial activity against KPC-2 producing Klebsiella pneumoniae isolate 212229 after 18 hrs in presence of BPL by CLSI broth microdilution method; settings: isolate 212229, 18 h; summary of the method: as §1
Klebsiella pneumoniae [38] = assay: Antibacterial activity against KPC-2 producing Klebsiella pneumoniae isolate 212423 after 18 hrs by CLSI broth microdilution method; settings: isolate 212423, 18 h
Escherichia coli [39] = assay: Antibacterial activity against Escherichia coli isolate 210737 after 18 hrs in presence of BPL by CLSI broth microdilution method; settings: isolate 210737, 18 h; summary of the method: as §1
Pseudomonas aeruginosa [40] = assay: Antibacterial activity against IMP-4 producing Pseudomonas aeruginosa isolate 209471 after 18 hrs in presence of BPL by CLSI broth microdilution method; settings: isolate 209471, 18 h; summary of the method: as §1
Klebsiella pneumoniae [41] = assay: Antibacterial activity against KPC-2 producing Klebsiella pneumoniae isolate 209735 after 18 hrs in presence of BPL by CLSI broth microdilution method; settings: isolate 209735, 18 h; summary of the method: as §1
Klebsiella pneumoniae [42] = assay: Antibacterial activity against KPC-2 producing Klebsiella pneumoniae isolate 209632 after 18 hrs in presence of BPL by CLSI broth microdilution method; settings: isolate 209632, 18 h; summary of the method: as §1
Escherichia coli [43] = assay: Antibacterial activity against extended-spectrum beta-lactamase producing Escherichia coli isolate 208687 after 18 hrs in presence of BPL by CLSI broth microdilution method; settings: isolate 208687, 18 h; summary of the method: as §1
Pseudomonas aeruginosa [44] = assay: Antibacterial activity against IMP-4 producing Pseudomonas aeruginosa isolate 209321 after 18 hrs by CLSI broth microdilution method; settings: isolate 209321, 18 h
Klebsiella pneumoniae [45] = assay: Antibacterial activity against KPC-2 producing Klebsiella pneumoniae isolate 212423 after 18 hrs in presence of BPL by CLSI broth microdilution method; settings: isolate 212423, 18 h; summary of the method: as §1

## CC(C)C(O/N=C(\C(=O)N[C@@H]1C(=O)N(S(=O)(=O)O)[C@@H]1COC(=O)CNC(=O)c1cc(=O)c(O)c[nH]1)c1csc(N)n1)c1cc(=O)c(O)cn1O (stereo not given in full)
Escherichia coli [1]
  Selectivity Index: 2
Klebsiella pneumoniae [2]
  MIC: 16 µg/mL
Escherichia coli [3]
  MIC: 16 µg/mL
Escherichia coli [4]
  Selectivity Index: 1
Escherichia coli [5]
  MIC: 16 µg/mL
Escherichia coli [6]
  MIC: 16 µg/mL (≈ 21.6 µM)
Escherichia coli [7]
  MIC: 32 µg/mL (≈ 43.2 µM)
Pseudomonas aeruginosa [8]
  Selectivity Index: 1 - 2
Pseudomonas aeruginosa [9]
  MIC: > 64 µg/mL
Klebsiella pneumoniae [10]
  MIC: > 64 µg/mL
Pseudomonas aeruginosa [11]
  MIC: 64 µg/mL
Pseudomonas aeruginosa [12]
  MIC: > 64 µg/mL
Pseudomonas aeruginosa [13]
  MIC: > 64 µg/mL
Klebsiella pneumoniae [14]
  MIC: > 64 µg/mL
Escherichia coli [15]
  Selectivity Index: 8
Escherichia coli [16]
  MIC: 32 µg/mL (≈ 43.2 µM)
Pseudomonas aeruginosa [17]
  MIC: 64 µg/mL (≈ 86.4 µM)
Klebsiella pneumoniae [18]
  MIC: > 64 µg/mL
Klebsiella pneumoniae [19]
  Selectivity Index: 4
Klebsiella pneumoniae [20]
  Selectivity Index: 4
Klebsiella pneumoniae [21]
  MIC: > 64 µg/mL
Klebsiella pneumoniae [22]
  Selectivity Index: 4
Pseudomonas aeruginosa [23]
  Selectivity Index: 1 - 2
Pseudomonas aeruginosa [24]
  MIC: 64 µg/mL
Pseudomonas aeruginosa [25]
  Selectivity Index: 1
Escherichia coli [26]
  Selectivity Index: 2
Klebsiella pneumoniae [27]
  Selectivity Index: 4
Pseudomonas aeruginosa [28]
  MIC: 64 µg/mL (≈ 86.4 µM)
Klebsiella pneumoniae [29]
  Selectivity Index: >4
Pseudomonas aeruginosa [30]
  Selectivity Index: 2
Escherichia coli [31]
  MIC: 32 µg/mL (≈ 43.2 µM)
Escherichia coli [32]
  MIC: 16 µg/mL
Pseudomonas aeruginosa [33]
  Selectivity Index: 1
Escherichia coli [34]
  MIC: 16 µg/mL (≈ 21.6 µM)
Escherichia coli [35]
  Selectivity Index: 2
Pseudomonas aeruginosa [36]
  MIC: 32 µg/mL
Klebsiella pneumoniae [37]
  MIC: > 64 µg/mL
Klebsiella pneumoniae [38]
  MIC: > 64 µg/mL
Escherichia coli [39]
  MIC: 8 µg/mL
Pseudomonas aeruginosa [40]
  MIC: > 64 µg/mL
Klebsiella pneumoniae [41]
  MIC: > 64 µg/mL
Klebsiella pneumoniae [42]
  MIC: > 64 µg/mL
Escherichia coli [43]
  MIC: 4 µg/mL
Pseudomonas aeruginosa [44]
  MIC: 64 µg/mL (≈ 86.4 µM)
Klebsiella pneumoniae [45]
  MIC: > 64 µg/mL
